Measurements pooled from the literature.
Lines come from different studies, so protocols differ.
Target: Casein kinase I isoform gamma-2 (CSNK1G2, Homo sapiens, UniProt P78368)

| Structure (SMILES) | test | conditions | quantity | result |
| --- | --- | --- | --- | --- |
| CCCCC(=O)Nc1ccc(-c2ccc3ncn(CCC)c(=O)c3c2)cn1 | binding, competition with immobilised ligand | 0.5 µM | remaining binding | 91% |
| C1=C/COCc2cc(ccc2OCCN2CCCC2)Nc2nccc(n2)-c2cccc(c2)COC/1 | cell-free assay | 0.1 µM | remaining signal | 92% |
| C[C@H]1CC[C@H](n2c3cnccc3c3cnc(Nc4ccc5c(n4)CCN(C(=O)CO)C5)nc32)CC1 | cell-free assay | 1 µM | remaining signal | 98% |
| CC#CC(=O)N1CCC[C@H]1c1nc(-c2ccc(C(=O)Nc3ccccn3)cc2)c2c(N)nccn12 | enzyme activity, inhibitor | 1 µM | inhibition | 9% |
| N#Cc1ccc(NC(=O)Nc2ccccc2)cc1 | cell-free assay, competition with immobilised ligand | 25 µM | remaining binding | 100% |
| COc1ccc2oc(-c3ccc4nc(N)oc4c3)c/c(=N\c3ccccc3NC(=O)CCN)c2c1 | binding | 1 µM | remaining binding | 95% |
| N#Cc1ccc2nc(Nc3ccc(N4CCOCC4)c(Cl)c3)[nH]c2c1 | thermal stability, DSF | 30 µM | ΔTm | 3.6 °C |
| CN1CCN(C(=O)c2ccc(NC(=O)Nc3ccc(N(C)c4ccnc(Nc5ccc(CS(C)(=O)=O)cc5)n4)cc3)cc2)CC1 | binding | 1 µM | remaining binding | 100% |
| Cc1cc(O)c(-c2ccc([C@@H](C)CN(C)C)cc2)c2c1[nH]c(=O)c1sccc12 | enzyme activity, inhibitor | 0.1 µM | inhibition | -6.66% |
| CC(C)S(=O)(=O)c1ccc2nccc(Nc3ccc4sc(C5CCCC5)nc4c3)c2c1 | enzyme activity, inhibitor | 1 µM | activity vs control | 100% |
| C#Cc1cnc(Nc2ccnc(CO)c2)nc1Nc1ccccc1S(C)(=O)=NC#N (stereo not drawn) | cell-free assay | 1 µM | remaining signal | 65% |
| CO[C@@H]1[C@H](N(C)C(=O)c2ccccc2)C[C@H]2O[C@]1(C)n1c3ccccc3c3c4c(c5c6ccccc6n2c5c31)C(=O)NC4 | enzyme activity, inhibitor | 1 µM | inhibition | 4% |
